# Laboratory results: ChEMBL document CHEMBL4715745, “Synthesis and biological evaluation of novel FK228 analogues as potential isoform selective HDAC inhibitors” (Eur J Med Chem, 2016)
# Tested on: SF-539
# Experiment: Growth inhibition of human SF-539 cells measured after 48 hrs by sulforhodamine B assay
# Assay type: functional
# Settings: not given
# How it was run: (§1)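 Panel of 39 human cancer cell lines tested at the Japanese Foundation for Cancer Research. Five concentrations per compound, spanning 10⁻¹¹–10⁻⁷ M, 10⁻¹⁰–10⁻⁶ M or 10⁻⁸–10⁻⁴ M, were used to build dose-response curves. GI₅₀ is the concentration giving 50% growth inhibition relative to control.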
row,SMILES,GI50 [µM]
1,CC(C)[C@H]1NC(=O)C[C@H]2/C=C/CCSSC[C@@H](NC1=O)C(=O)N[C@@H](C)C(=O)NCC(=O)O2,15

# Tested on: HCC 2998
# Experiment: Growth inhibition of human HCC 2998 cells measured after 48 hrs by sulforhodamine B assay
# Assay type: functional
# Settings: not given
# How it was run: as §1
row,SMILES,GI50 [µM]
1,CC(C)[C@H]1NC(=O)C[C@H]2/C=C/CCSSC[C@@H](NC1=O)C(=O)N[C@@H](C)C(=O)NCC(=O)O2,13

# Tested on: not listed separately
# Experiment: Growth inhibition of human HBC5 cells measured after 48 hrs by sulforhodamine B assay
# Assay type: functional
# Settings: not given
# How it was run: as §1
row,SMILES,GI50 [µM]
1,CC(C)[C@H]1NC(=O)C[C@H]2/C=C/CCSSC[C@@H](NC1=O)C(=O)N[C@@H](C)C(=O)NCC(=O)O2,21

# Tested on: MKN-74
# Experiment: Growth inhibition of human MKN-74 cells measured after 48 hrs by sulforhodamine B assay
# Assay type: functional
# Settings: not given
# How it was run: as §1
row,SMILES,GI50 [µM]
1,CC(C)[C@H]1NC(=O)C[C@H]2/C=C/CCSSC[C@@H](NC1=O)C(=O)N[C@@H](C)C(=O)NCC(=O)O2,18

# Tested on: not listed separately
# Experiment: Growth inhibition of human HBC4 cells measured after 48 hrs by sulforhodamine B assay
# Assay type: functional
# Settings: not given
# How it was run: as §1
row,SMILES,GI50 [µM]
1,CC(C)[C@H]1NC(=O)C[C@H]2/C=C/CCSSC[C@@H](NC1=O)C(=O)N[C@@H](C)C(=O)NCC(=O)O2,17

# Tested on: PC-3
# Experiment: Growth inhibition of human PC-3 cells measured after 48 hrs by sulforhodamine B assay
# Assay type: functional
# Settings: not given
# How it was run: as §1
row,SMILES,GI50 [µM]
1,CC(C)[C@H]1NC(=O)C[C@H]2/C=C/CCSSC[C@@H](NC1=O)C(=O)N[C@@H](C)C(=O)NCC(=O)O2,13

# Tested on: OVCAR-5
# Experiment: Growth inhibition of human OVCAR-5 cells measured after 48 hrs by sulforhodamine B assay
# Assay type: functional
# Settings: not given
# How it was run: as §1
row,SMILES,GI50 [µM]
1,CC(C)[C@H]1NC(=O)C[C@H]2/C=C/CCSSC[C@@H](NC1=O)C(=O)N[C@@H](C)C(=O)NCC(=O)O2,15

# Tested on: HT-29
# Experiment: Growth inhibition of human HT-29 cells measured after 48 hrs by sulforhodamine B assay
# Assay type: functional
# Settings: not given
# How it was run: as §1
row,SMILES,GI50 [µM]
1,CC(C)[C@H]1NC(=O)C[C@H]2/C=C/CCSSC[C@@H](NC1=O)C(=O)N[C@@H](C)C(=O)NCC(=O)O2,12

# Tested on: NCI-H226
# Experiment: Growth inhibition of human NCI-H226 cells measured after 48 hrs by sulforhodamine B assay
# Assay type: functional
# Settings: not given
# How it was run: as §1
row,SMILES,GI50 [µM]
1,CC(C)[C@H]1NC(=O)C[C@H]2/C=C/CCSSC[C@@H](NC1=O)C(=O)N[C@@H](C)C(=O)NCC(=O)O2,21

# Tested on: OVCAR-3
# Experiment: Growth inhibition of human OVCAR-3 cells measured after 48 hrs by sulforhodamine B assay
# Assay type: functional
# Settings: not given
# How it was run: as §1
row,SMILES,GI50 [µM]
1,CC(C)[C@H]1NC(=O)C[C@H]2/C=C/CCSSC[C@@H](NC1=O)C(=O)N[C@@H](C)C(=O)NCC(=O)O2,16

# Tested on: not listed separately
# Experiment: Growth inhibition of human BSY1 cells measured after 48 hrs by sulforhodamine B assay
# Assay type: functional
# Settings: BSY-1
# How it was run: as §1
row,SMILES,GI50 [µM]
1,CC(C)[C@H]1NC(=O)C[C@H]2/C=C/CCSSC[C@@H](NC1=O)C(=O)N[C@@H](C)C(=O)NCC(=O)O2,27

# Tested on: HCT-116
# Experiment: Growth inhibition of human HCT-116 cells measured after 48 hrs by sulforhodamine B assay
# Assay type: functional
# Settings: not given
# How it was run: as §1
row,SMILES,GI50 [µM]
1,CC(C)[C@H]1NC(=O)C[C@H]2/C=C/CCSSC[C@@H](NC1=O)C(=O)N[C@@H](C)C(=O)NCC(=O)O2,11

# Tested on: OVCAR-4
# Experiment: Growth inhibition of human OVCAR-4 cells measured after 48 hrs by sulforhodamine B assay
# Assay type: functional
# Settings: not given
# How it was run: as §1
row,SMILES,GI50 [µM]
1,CC(C)[C@H]1NC(=O)C[C@H]2/C=C/CCSSC[C@@H](NC1=O)C(=O)N[C@@H](C)C(=O)NCC(=O)O2,22

# Tested on: RXF 631
# Experiment: Growth inhibition of human RXF 631 cells measured after 48 hrs by sulforhodamine B assay
# Assay type: functional
# Settings: not given
# How it was run: as §1
row,SMILES,GI50 [µM]
1,CC(C)[C@H]1NC(=O)C[C@H]2/C=C/CCSSC[C@@H](NC1=O)C(=O)N[C@@H](C)C(=O)NCC(=O)O2,100

# Tested on: SF-295
# Experiment: Growth inhibition of human SF-295 cells measured after 48 hrs by sulforhodamine B assay
# Assay type: functional
# Settings: not given
# How it was run: as §1
row,SMILES,GI50 [µM]
1,CC(C)[C@H]1NC(=O)C[C@H]2/C=C/CCSSC[C@@H](NC1=O)C(=O)N[C@@H](C)C(=O)NCC(=O)O2,51

# Tested on: MKN-45
# Experiment: Growth inhibition of human MKN-45 cells measured after 48 hrs by sulforhodamine B assay
# Assay type: functional
# Settings: not given
# How it was run: as §1
row,SMILES,GI50 [µM]
1,CC(C)[C@H]1NC(=O)C[C@H]2/C=C/CCSSC[C@@H](NC1=O)C(=O)N[C@@H](C)C(=O)NCC(=O)O2,100

# Tested on: SNB-78
# Experiment: Growth inhibition of human SNB-78 cells measured after 48 hrs by sulforhodamine B assay
# Assay type: functional
# Settings: not given
# How it was run: as §1
row,SMILES,GI50 [µM]
1,CC(C)[C@H]1NC(=O)C[C@H]2/C=C/CCSSC[C@@H](NC1=O)C(=O)N[C@@H](C)C(=O)NCC(=O)O2,13

# Tested on: A549
# Experiment: Growth inhibition of human A549 cells measured after 48 hrs by sulforhodamine B assay
# Assay type: functional
# Settings: not given
# How it was run: as §1
row,SMILES,GI50 [µM]
1,CC(C)[C@H]1NC(=O)C[C@H]2/C=C/CCSSC[C@@H](NC1=O)C(=O)N[C@@H](C)C(=O)NCC(=O)O2,18

# Tested on: ACHN
# Experiment: Growth inhibition of human ACHN cells measured after 48 hrs by sulforhodamine B assay
# Assay type: functional
# Settings: not given
# How it was run: as §1
row,SMILES,GI50 [µM]
1,CC(C)[C@H]1NC(=O)C[C@H]2/C=C/CCSSC[C@@H](NC1=O)C(=O)N[C@@H](C)C(=O)NCC(=O)O2,100

# Tested on: MDA-MB-231
# Experiment: Growth inhibition of human MDA-MB-231 cells measured after 48 hrs by sulforhodamine B assay
# Assay type: functional
# Settings: not given
# How it was run: as §1
row,SMILES,GI50 [µM]
1,CC(C)[C@H]1NC(=O)C[C@H]2/C=C/CCSSC[C@@H](NC1=O)C(=O)N[C@@H](C)C(=O)NCC(=O)O2,16

# Tested on: MKN-28
# Experiment: Growth inhibition of human MKN-28 cells measured after 48 hrs by sulforhodamine B assay
# Assay type: functional
# Settings: not given
# How it was run: as §1
row,SMILES,GI50 [µM]
1,CC(C)[C@H]1NC(=O)C[C@H]2/C=C/CCSSC[C@@H](NC1=O)C(=O)N[C@@H](C)C(=O)NCC(=O)O2,24
